The source made the active and inactive calls. No cut-off for these calls is given here.
Assays:
[1] = test system: HepG2; assay: Growth inhibition of human HepG2 cells after 48 hrs by MTT assay; assay type: functional; details: HepG2, 48 h
In short: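 Proliferation read-out; GI50 taken as the concentration giving 50% reduction of cancer cell proliferation.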

[2] = test system: HeLa; assay: Induction of apoptosis in human HeLa cells assessed as viable cells at 0.080 uM after 24 hrs by Annexin V-FITC/propidium iodide staining based flow cytometric analysis (reference value: 88.6%); assay type: functional; details: read-out: Activity
In short: (§1)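 HepG2 and HeLa cells were exposed to 0, 0.02, 0.040, 0.060, 0.080 and 0.10 µM for 6, 12 and 24 h. Cells were double-stained with Annexin V-FITC/PI and read by flow cytometry. Apoptotic rate was the percentage of FITC-positive cells, counting early plus late apoptotic.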

[3] = test system: HeLa; assay: Cell cycle arrest in human HeLa cells assessed as accumulation at S phase at 0.060 uM after 24 hrs by propidium iodide staining based flow cytometric analysis (reference value: 17.46%); assay type: functional
In short: (§2)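 HepG2 and HeLa cells were exposed to 0, 0.020, 0.040, 0.060, 0.080 or 0.10 µM for 6, 12 or 24 h. DNA content was stained with propidium iodide and analysed by flow cytometry to give the percentage of cells in G0/G1, S and G2/M phases; sub-G1 cells were also recorded.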

[4] = test system: HeLa; assay: Antitumor activity against human HeLa cells xenografted in nude mouse assessed as tumor volume at 10 mg/kg, ip after 14 days (reference value: 2292.17 mm3); assay type: functional
[5] = test system: HeLa; assay: Cell cycle arrest in human HeLa cells assessed as accumulation at G2/M phase at 0.080 uM after 12 hrs by propidium iodide staining based flow cytometric analysis relative to control; assay type: functional; in short: as §2
[6] = test system: Mus musculus; assay: Toxicity in nude mouse xenografted with human HeLa cells assessed as ulceration at 10 to 20 mg/kg, ip after 14 days; assay type: organism-based; details: in vivo, 336 h
[7] = test system: Mus musculus; assay: Toxicity in nude mouse xenografted with human HeLa cells assessed as change in mouse liver weight at 10 to 20 mg/kg, ip after 14 days; assay type: organism-based; details: in vivo, 336 h
[8] = test system: Mus musculus; assay: Toxicity in nude mouse xenografted with human HeLa cells assessed as cellular inflammatory infiltration in spleen at 10 to 20 mg/kg, ip after 14 days by hematoxylin and eosin staining based microscopic analysis; assay type: organism-based; details: in vivo, 336 h
[9] = target: Tubulin (Homo sapiens) (UniProt P68371+Q9H4B7+P0DPH7+P68366+Q13509+Q71U36+P04350+Q3ZCM7+P07437+P68363+Q9BQE3+Q6PEY2+Q13885+Q9BVA1+Q9BUF5); assay: Inhibition of tubulin polymerization in human HepG2 cells assessed as multinucleated cell formation at 0.04 to 0.1 uM after 12 hrs by DAPI staining based immunofluorescence confocal laser scanning microscopic analysis
[10] = test system: HeLa; assay: Antitumor activity against human HeLa cells xenografted in nude mouse assessed as necrosis of tumor cells at 10 to 20 mg/kg, ip after 14 days by hematoxylin and eosin staining based microscopic analysis; assay type: functional, organism-based
In short: (§3)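 Excised tumours and heart, liver, kidney and spleen were H&E-stained and examined microscopically. Tumour scoring covered cell arrangement and necrosis. Organ scoring covered inflammatory infiltration, edema, necrosis and cell morphology.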

[11] = test system: Mus musculus; assay: Toxicity in nude mouse xenografted with human HeLa cells assessed as change in mouse spleen weight at 10 to 20 mg/kg, ip after 14 days; assay type: organism-based; details: in vivo, 336 h
[12] = Selectivity index, ratio of CC50 for HEK293T cells to GI50 for human HepG2 cells; assay type: toxicity; details: HEK293T cells and HepG2 cells, read-out: Selectivity Index
In short: (§4)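 Ratio CC50/GI50: CC50 is the concentration reducing non-tumour 293T cell proliferation by 50%; GI50 is the concentration reducing cancer cell proliferation by 50%.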

[13] = test system: HeLa; assay: Cell cycle arrest in human HeLa cells assessed as accumulation at S phase at 0.10 uM after 24 hrs by propidium iodide staining based flow cytometric analysis (reference value: 17.46%); assay type: functional; in short: as §2
[14] = test system: HepG2; assay: Cell cycle arrest in human HepG2 cells assessed as accumulation at G2/M phase at 0.060 uM after 24 hrs by propidium iodide staining based flow cytometric analysis (reference value: 20.17%); assay type: functional; in short: as §2
[15] = test system: HepG2; assay: Induction of apoptosis in human HepG2 cells assessed as early apoptotic cells at 0.060 uM after 24 hrs by Annexin V-FITC/propidium iodide staining based flow cytometric analysis (reference value: 2.31%); assay type: functional; in short: as §1
[16] = test system: HeLa; assay: Induction of apoptosis in human HeLa cells assessed as viable cells at 0.020 uM after 24 hrs by Annexin V-FITC/propidium iodide staining based flow cytometric analysis (reference value: 88.6%); assay type: functional; details: read-out: Activity; in short: as §1
[17] = Selectivity index, ratio of CC50 for HEK293T cells to GI50 for human MCF7 cells; assay type: toxicity; details: HEK293T cells and MCF7 cells, read-out: Selectivity Index; in short: as §4
[18] = test system: HeLa; assay: Induction of apoptosis in human HeLa cells assessed as early apoptotic cells at 0.040 uM after 24 hrs by Annexin V-FITC/propidium iodide staining based flow cytometric analysis (reference value: 6.17%); assay type: functional; in short: as §1
[19] = test system: HepG2; assay: Induction of apoptosis in human HepG2 cells assessed as necrotic cells at 0.10 uM after 24 hrs by Annexin V-FITC/propidium iodide staining based flow cytometric analysis (reference value: 0.270%); assay type: functional; in short: as §1
[20] = test system: Mus musculus; assay: Cardiotoxicity in nude mouse xenografted with human HeLa cells assessed as necrosis in heart at 10 to 20 mg/kg, ip after 14 days by hematoxylin and eosin staining based microscopic analysis; assay type: toxicity, organism-based; details: in vivo, 336 h; in short: as §3
[21] = test system: HeLa; assay: Induction of apoptosis in human HeLa cells assessed as viable cells at 0.060 uM after 24 hrs by Annexin V-FITC/propidium iodide staining based flow cytometric analysis (reference value: 88.6%); assay type: functional; details: read-out: Activity; in short: as §1
[22] = test system: HeLa; assay: Induction of apoptosis in human HeLa cells assessed as viable cells at 0.10 uM after 24 hrs by Annexin V-FITC/propidium iodide staining based flow cytometric analysis (reference value: 88.6%); assay type: functional; details: read-out: Activity; in short: as §1
[23] = test system: HeLa; assay: Induction of apoptosis in human HeLa cells assessed as early apoptotic cells at 0.060 uM after 24 hrs by Annexin V-FITC/propidium iodide staining based flow cytometric analysis (reference value: 6.17%); assay type: functional; in short: as §1
[24] = test system: HepG2; assay: Induction of apoptosis in human HepG2 cells assessed as early apoptotic cells at 0.080 uM after 24 hrs by Annexin V-FITC/propidium iodide staining based flow cytometric analysis (reference value: 2.31%); assay type: functional; in short: as §1
[25] = test system: HeLa; assay: Induction of apoptosis in human HeLa cells assessed as late apoptotic cells at 0.060 uM after 24 hrs by Annexin V-FITC/propidium iodide staining based flow cytometric analysis (reference value: 4.98%); assay type: functional; in short: as §1
[26] = test system: HeLa; assay: Induction of apoptosis in human HeLa cells assessed as necrotic cells at 0.040 uM after 24 hrs by Annexin V-FITC/propidium iodide staining based flow cytometric analysis (reference value: 0.242%); assay type: functional; in short: as §1
[27] = Inhibition of porcine brain tubulin polymerization measured over 30 mins; set-up: species or system Sus scrofa
[28] = test system: HeLa; assay: Induction of apoptosis in human HeLa cells assessed as viable cells at 0.040 uM after 24 hrs by Annexin V-FITC/propidium iodide staining based flow cytometric analysis (reference value: 88.6%); assay type: functional; details: read-out: Activity; in short: as §1
[29] = test system: HepG2; assay: Induction of apoptosis in human HepG2 cells assessed as viable cells at 0.10 uM after 24 hrs by Annexin V-FITC/propidium iodide staining based flow cytometric analysis (reference value: 94.5%); assay type: functional; details: HepG2, 24 h, read-out: Activity; in short: as §1

## COc1cccc(C2=NN(C(=O)c3ccc(C)nc3)C(c3cn(C)c4ccc(OC)cc34)C2)c1 (centres undefined)
[1]
  GI50: 29 nM
[2]
  viability at 0.08 µM: 61.8%
[3]
  Activity: 16.47%
[4]
  Activity: 1213.02 mm3
[5]
  Activity: 66.08%
[6]
  Activity: Non-Toxic
[7]
  Activity: Non-Toxic
[8]
  Activity: Non-Toxic
[9]
  inhibition: Active
[10]
  Activity: Active
[11]
  Activity: Non-Toxic
[12]
  selectivity ratio: 3 to 10
[13]
  Activity: 17.88%
[14]
  Activity: 41.92%
[15]
  Activity: 7.94%
[16]
  viability at 0.02 µM: 88.7%
[17]
  selectivity ratio: 3 to 10
[18]
  Activity: 11%
[19]
  Activity: 2.46%
[20]
  Activity: Non-Toxic
[21]
  viability at 0.06 µM: 66.9%
[22]
  viability at 0.1 µM: 58.2%
[23]
  Activity: 26.1%
[24]
  Activity: 9.61%
[25]
  Activity: 6.49%
[26]
  Activity: 0.512%
[27]
  IC50: 1600 nM
[28]
  viability at 0.04 µM: 84.5%
[29]
  viability at 0.1 µM: 70.7%

Source: ChEMBL document CHEMBL4270573, “Novel nicotinoyl pyrazoline derivates bearing N-methyl indole moiety as antitumor agents: Design, synthesis and evaluation” (Eur J Med Chem, 2018)
